Source: PubChem (The Scripps Research Institute Molecular Screening Center)
Only some compounds are listed: those with a hit (about 1.8% of all), similar ones and a draw of the others.
CHRM5 antagonist = CHRM5 antagonism in calcium assay; P08912; CHO-hM5 cells, Fluo-8 calcium fluorescence, ACh EC80; inhibition, % at 3 µM; 360,000 tested, 0.59% active;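 active means inhibition above a per-plate cutoff, the mean of that plate's test compounds plus 3 SD, cut at about 27% in these data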;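 further: 0% = acetylcholine EC80 with DMSO and 100% = DMSO without agonist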
Target sequence (P08912 whole entry, looked up): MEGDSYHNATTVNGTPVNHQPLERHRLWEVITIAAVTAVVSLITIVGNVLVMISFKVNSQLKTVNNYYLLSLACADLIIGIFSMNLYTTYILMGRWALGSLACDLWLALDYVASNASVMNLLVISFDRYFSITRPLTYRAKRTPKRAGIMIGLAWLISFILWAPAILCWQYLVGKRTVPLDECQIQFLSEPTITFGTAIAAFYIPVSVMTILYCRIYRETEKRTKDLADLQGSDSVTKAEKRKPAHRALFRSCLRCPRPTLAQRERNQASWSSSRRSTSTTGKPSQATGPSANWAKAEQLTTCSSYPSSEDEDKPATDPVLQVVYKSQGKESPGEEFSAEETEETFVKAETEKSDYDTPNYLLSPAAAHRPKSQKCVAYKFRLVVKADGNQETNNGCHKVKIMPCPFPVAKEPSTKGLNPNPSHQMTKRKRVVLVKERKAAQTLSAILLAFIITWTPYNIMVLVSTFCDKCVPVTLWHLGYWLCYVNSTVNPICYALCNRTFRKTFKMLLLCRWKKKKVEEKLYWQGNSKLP
CHRM4 PAM = CHRM4 positive allosteric modulation; activation, % at 3 µM; AID 624126; 360,000 tested, 0.4% active; P08173; CHO-K1 hM4/Gqi5, Fluo-8 calcium fluorescence, ACh EC20; 0% = ACh EC20, 100% = maximal ACh;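 active means activation above its plate's cutoff, the mean activation of sample wells plus 3 SD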
CHRM4 agonist = CHRM4 agonism in calcium assay; P08173; CHO-K1 hM4/Gqi5, Fluo-8 calcium fluorescence; vehicle 0%, full acetylcholine response 100%; 360,000 tested, 0.14% active; activation, % at 3 µM;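 active means activation above the run mean over all test wells plus 3 SD, cut at about 32% in these data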;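 further: peak over basal fluorescence ratio per well then scaled between controls; 0% = DMSO wells and 100% = acetylcholine at EC100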
M4 antag = blocks acetylcholine activation of human M4 receptor; 360,000 tested, 0.73% active; inhibition, % at 3 µM; P08173; CHO-hM4 cells, ACh EC80, Fluo-8 calcium fluorescence;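 active means inhibition above its plate's cutoff, the mean inhibition of sample wells plus 3 SD, cut at about 27% in these data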;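 further: 0% = acetylcholine EC80 with DMSO and 100% = DMSO without agonist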
CHRM5 PAM = CHRM5 positive allosteric modulation. P08912. CHO-K1 hM5, Fluo-8 calcium, ACh EC20 PAM; 0% = ACh EC20, 100% = ACh EC100. activation, % at 3 µM. 360,000 tested, 0.3% active. AID 624038;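 active means activation above the run cutoff, the mean activation of all test compounds plus 3 SD, cut at about 18% in these data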
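System: CHO-K1 hM5 cells. Reagent: acetylcholine, EC20 level. Compound dosing: single dose, 3 µM nominal final test concentration. Timing: Post-acetylcholine fluorescence recording 140 s. Detection: Fluo-8 calcium fluorescence. Read-out: % activation, ACh-normalized. Benchmarks: ACh EC20 and EC100 wells. Repeats: singlicate, one well per test compound.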
M5 ag = agonists of human muscarinic M5 receptor (CHRM5). P08912. 360,000 tested, 0.19% active. activation, % at 3 µM. CHO-K1 hM5 cells, Fluo-8 calcium fluorescence; 0% DMSO wells, 100% maximal acetylcholine response;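 active means activation above the run's mean over test compounds plus 3 SD, cut at about 23% in these data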;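 further: signal is peak over basal fluorescence ratio across the kinetic read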
Numbers without * were called inactive.

SMILES	CHRM5 antagonist	CHRM4 PAM	CHRM4 agonist	M4 antag	CHRM5 PAM	M5 ag
C=CCNC(=S)Nc1ccccc1-c1nnc2n1CCCCC2	30*	-16	1	4	-16	-9
O=C(Nc1ccc(F)cc1)c1cc(-c2ccccn2)nc2c(Cl)cccc12	5	6	2	-2	-1	-4
Cc1ccc(NC(=O)c2ccc3c(c2)[nH]c(=O)n3C(C)C)cc1	28*	-9	5	1	-16	-1
CC(=O)Oc1ccccc1N1C(=O)c2ccc(C(=O)O)cc2C1=O	2	28	2	31*	12	-1
COc1cc2c3nc4n(c(=O)c3n(CC(=O)N3CCCC3)c2cc1OC)CCS4	8	4	2	-16	2	-2
COc1ccc(/C=N/OCC(=O)Nc2ccc3c(c2)OCO3)c(OC)c1	5	-11	5	38*	0	3
CCOc1ccc(C(C)NC(=O)c2ccccc2F)cc1 (configuration not stated)	1	6	0	6	-2	2
Nn1c(SCc2cccc(Br)c2)nnc1-c1cccnc1	-10	11	1	-11	19*	-6
O=C(O)/C=C/C(=O)NCc1ccccc1	-2	6	0	6	0	-1
Cc1cc(C)cc(OCC(=O)NNC(=S)NC(=O)C2CC2)c1	28*	9	6	4	-2	-3
O=C(Nc1ccc(F)cc1)c1nc(S(=O)(=O)Cc2ccccc2)ncc1Cl	25	-9	1	36*	-4	-4
Cc1cc(C)n2nc(SCCOc3ccccc3)nc2n1	5	21*	2	-22	3	1
CC(=O)C[C@@H](O)CC(=O)[C@H]1OC(=O)CC/C=C\Cc2ccccc21	18	4	1	5	-9	0
CCCCN(C(=O)C(C)N1C(=O)c2ccccc2C1=O)c1c(N)n(CCCC)c(=O)[nH]c1=O (configuration not stated)	4	7	0	4	-3	1
COc1ccc(CCN2CC(C(=O)NCc3cnn(C(C)C)c3)CCC2=O)cc1 (configuration not stated)	10	-3	1	2	-1	2
CC(=NNC(=O)c1ccncc1)c1ccc2ccccc2c1O	19	-13	57*	11	-48	194*
O=C(NC(Nc1nc2ccc([N+](=O)[O-])cc2s1)(C(F)(F)F)C(F)(F)F)c1ccccc1Cl	49*	-10	7	15	-19	6
COC(=O)C1=C(O)/C(=C\c2ccc(OCC(=O)Nc3ccc(OC)cc3)cc2)N=C1C	-13	6	0	0	10	-2
CC(=NNC(=O)c1ccncc1)c1ccc(O)cc1O	1	10	1	-17	22*	0
CCOC(=O)C1CCCN(C(=S)Nc2ccc(F)cc2)C1 (configuration not stated)	-3	2	7	-3	-12	23
CCOC(=O)c1ccc(NC(=O)C2CCCN(S(=O)(=O)c3ccc(F)cc3)C2)cc1 (configuration not stated)	32*	-31	22	37*	-22	0
Cc1sc2nc(CN3CCCC3)nc(N3CCC(C(N)=O)CC3)c2c1C	8	31*	4	22	7	-6
Cc1oc2c(CN3CCOCC3)c(O)ccc2c(=O)c1-c1ccc(Cl)cc1	-11	-32	1	7	16	-1
CCCNC(=O)CN1C(=O)NC2(CCCc3cc(OC)ccc32)C1=O (configuration not stated)	-10	6	2	4	-3	-1
Cn1c(=O)[nH]c(=O)c2c1nc(Br)n2CCCO	-18	19	1	5	22*	2
SMILES	CHRM5 antagonist	CHRM4 PAM	CHRM4 agonist	M4 antag	CHRM5 PAM	M5 ag
CCOc1ccc(NC(=O)/C(C#N)=C\c2ccc(N3CCCC3)c(C)c2)cc1	50*	-2	9	11	-14	40*
O=C(CCc1nnc2n(Cc3ccc(F)cc3)c(=O)c3ccccc3n12)NCCCN1CCOCC1	8	-1	13	8	-4	-2
COC(=O)C1=C(C(=O)OC)[C@@H]2Nc3ccccc3[C@@]23C[C@@H](C(=O)OC)N(C(=O)c2cccs2)C3=N1	13	25*	0	-13	3	-2
OC(COc1ccccc1)CN1CCN(C(c2ccccc2)c2ccccc2)CC1 (configuration not stated)	17	-13	-1	17	-32	-25
Cc1ccc(N2CC(C(=O)N3CCC(C(=O)Nc4nnc(C(C)C)s4)CC3)CC2=O)cc1 (configuration not stated)	7	-8	-1	6	-1	-3
CCCCn1nnnc1C(c1cc2ccccc2o1)N1CCN(c2c(C)cccc2C)CC1 (configuration not stated)	2	4	0	-1	-5	0
NC(=O)CC(NC(=O)Cc1cccc2ccccc12)c1ccc(NCCOc2ccccc2)c([N+](=O)[O-])c1 (configuration not stated)	6	28*	2	5	1	1
CC(C)CC(N)c1csc(Nc2ccc(C(=O)NCCO)cc2)n1 (configuration not stated)	-7	1	0	-13	5	1
NCCCC[C@H]1CN=C(N)N1CCC12CC3CC(CC(C3)C1)C2	14	-14	3	54*	-9	-12
CN1CCC(N2CCN(C3CN(CCc4ccccc4)S(=O)(=O)C3)CC2)CC1 (configuration not stated)	4	0	0	-4	-3	0
Cn1c(C(=O)OC(C(=O)NC2CCCCC2)c2cccnc2)cc2sccc21 (configuration not stated)	41*	4	2	-4	-5	-8
OCCN1CCN(CC/C=C2/c3ccccc3Sc3ccc(Cl)cc32)CC1	14	-11	5	9	-10	2
CC(NCCCOc1cccc2ccccc12)c1ccccc1 (configuration not stated)	10	0	29	5	4	1
Cc1noc(C)c1COc1ccc(CC(=O)NCCc2ccccn2)cc1	0	-3	1	7	4	-4
Cc1ccc(S(=O)(=O)N2CCN(C(=O)c3sccc3-c3ccccc3)CC2)cc1	30*	-7	6	2	-12	-6
Cc1ccc(Cn2c(N3CCN(CCO)CC3)nc3c2c(=O)n(C)c(=O)n3C)cc1	16	-6	1	2	-8	-4
CCn1c(C)c(C(C)=O)c(N2CCN(c3ccc(F)cc3)CC2)nc1=S	2	11	2	5	14	-6
O=C(C(=O)N1CCC(Cc2ccccc2)CC1)c1ccccc1	-7	4	3	-14	-3	0
CCOC(=O)Cc1csc(NC(=O)COc2ccc(N(C)S(=O)(=O)c3ccc(C)cc3)cc2)n1	8	-11	12	4	-48	-4
Cn1c(=O)c2c(nc(N3CCOCC3)n2C/C=C/c2ccccc2)n(C)c1=O	9	-5	1	-5	-12	0
